Results: ChEMBL document CHEMBL1147117, “Novel synthetic antimicrobial peptides against Streptococcus mutans” (2007)
Where a SMILES comes first, the peptide text is derived from it.

Tests used:
Type in all cases: functional
Streptococcus mutans [1] = assay: Antibacterial activity against Streptococcus mutans after 16 to 20 hrs
Summary of the method: (§1)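 Broth microdilution in TH broth or Veillonella medium. Overnight cultures grown to OD600 0.75 to 0.8 were diluted to 1 x 10^5 CFU/ml. Peptide was serially diluted 1:2 from 500 or 512 µg/ml down to 1.95 or 2 µg/ml, with a methanol solvent control. Incubation was 16 to 20 h at 37°C, anaerobic, without shaking. MIC was read visually as the last clear well. Run in triplicate.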

Streptococcus gordonii = assay: Antibacterial activity against Streptococcus gordonii Challis DL1 after 16 to 20 hrs; summary of the method: as §1
Streptococcus mitis = assay: Antibacterial activity against Streptococcus mitis ATCC 903 after 16 to 20 hrs; summary of the method: as §1
Streptococcus sanguinis = assay: Antibacterial activity against Streptococcus sanguinis NY101 after 16 to 20 hrs; summary of the method: as §1
Lacticaseibacillus casei = assay: Antibacterial activity against Lactobacillus casei ATCC 4646 after 16 to 20 hrs; summary of the method: as §1
Veillonella atypica = assay: Antibacterial activity against Veillonella atypica PK1910 after 16 to 20 hrs; summary of the method: as §1
Streptococcus mutans [2] = assay: Bactericidal activity against Streptococcus mutans UA159 assessed as time required to kill 3 log10 of recoverable CFU/ml at 25 ug/ml relative to untreated control
Summary of the method: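 Time-kill assay. Overnight UA159 cultures were diluted in medium to 0.5 x 10^6 to 1 x 10^6 CFU/ml and exposed to 25 µg/ml peptide. At each time point a 10-µl aliquot was diluted 1:50 into growth medium and plated on TH agar; whole 1-ml samples were plated when survivors were below 3,000 CFU/ml. TC is the time for survivors to fall 3 log10 below untreated CFU/ml. Repeated 3 to 5 times.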

Row | Compound | MIC (Streptococcus mutans [1]) | also measured
1 | H-AQAAHQAAHAAHQF-NH2 | > 125 µg/mL | 
2 | H-AQAAKQAAKAAKQF-NH2 | > 125 µg/mL | 
3 | H-FKKFWKWFRRF-NH2 | 8 µg/mL | MIC (Streptococcus gordonii): 32 µg/mL; MIC (Streptococcus mitis): 32 µg/mL; MIC (Streptococcus sanguinis): 32 µg/mL; MIC (Lacticaseibacillus casei): 32 µg/mL; MIC (Veillonella atypica): 16 µg/mL
4 | H-IKQLLHFFQRFGGGRWRRLLKKLHHLLH-NH2 | 16 µg/mL | 
5 | H-IKTLLHFFQRF-NH2 | 32 µg/mL | 
6 | H-KLAQKVKRVLR-OH | > 125 µg/mL | 
7 | H-KLKKLLKHLHHLLH-NH2 | 8 µg/mL | 
8 | H-KLKKLLKRWRRWWR-OH | 8 µg/mL | 
9 | H-KLLQTFKQIFR-OH | > 250 µg/mL | 
10 | H-KLLQTFNQIFR-OH | > 125 µg/mL | 
11 | H-KLVQQLKNIFR-OH | > 125 µg/mL | 
12 | H-LQLLKQLLKLLKQF-NH2 | 8 µg/mL | 
13 | H-LYHFLHWFQRF-NH2 | 125 µg/mL | 
14 | H-RALHEAKEALK-OH | > 250 µg/mL | 
15 | H-RALKRIKHVLK-OH | > 125 µg/mL | 
16 | H-RILKELKNLFK-OH | > 250 µg/mL | 
17 | H-RLLKRFKHLFK-OH | 31.2 µg/mL | 
18 | H-RRRFWWR-OH | 31.2 µg/mL | 
19 | H-RRRKWWK-OH | 250 µg/mL | 

Row | Compound | MIC (Streptococcus mutans [1]) | also measured
20 | H-RRRRWWK-OH | 125 µg/mL | 
21 | H-RRRWWWF-NH2 | 4 µg/mL | MIC (Streptococcus gordonii): 32 µg/mL; MIC (Streptococcus mitis): 32 µg/mL; MIC (Streptococcus sanguinis): 16 µg/mL; MIC (Lacticaseibacillus casei): 16 µg/mL; MIC (Veillonella atypica): 64 µg/mL; Time (Streptococcus mutans [2]): 220 min
22 | H-RRRWWWFPSGSPRRRWWWF-NH2 | 32 µg/mL | Time (Streptococcus mutans [2]): 420 min
23 | H-RRRWWWFRRRWWWF-NH2 | 16 µg/mL | Time (Streptococcus mutans [2]): 60 min
24 | H-RRWWRRW-OH | 16 µg/mL | 
25 | H-RVLNQVKQILK-OH | > 125 µg/mL | 
26 | H-RWRKRWK-OH | 125 µg/mL | 
27 | H-RWRRLLKKLHHLLH-NH2 | 8 µg/mL | MIC (Streptococcus gordonii): 16 µg/mL; MIC (Streptococcus mitis): 32 µg/mL; MIC (Streptococcus sanguinis): 16 µg/mL; MIC (Lacticaseibacillus casei): 16 µg/mL; MIC (Veillonella atypica): 4 µg/mL
28 | H-RWRRLLKKLHHLLHGGGFKKFWKWFRRF-NH2 | 4 µg/mL | MIC (Streptococcus gordonii): 16 µg/mL; MIC (Streptococcus mitis): 32 µg/mL; MIC (Streptococcus sanguinis): 16 µg/mL; MIC (Lacticaseibacillus casei): 8 µg/mL; MIC (Veillonella atypica): 8 µg/mL
29 | H-RWRRLLKKLHHLLHGGGIKQLLHFFQRF-NH2 | 16 µg/mL | 
30 | H-RWRRWWRHFHHFFH-NH2 | 8 µg/mL | 
31 | H-RWRWRWF-NH2 | 125 µg/mL | MIC (Streptococcus gordonii): 32 µg/mL; MIC (Streptococcus mitis): 32 µg/mL; MIC (Streptococcus sanguinis): 32 µg/mL; MIC (Lacticaseibacillus casei): 32 µg/mL; MIC (Veillonella atypica): 64 µg/mL; Time (Streptococcus mutans [2]): 220 min
32 | H-RWRWRWFGGGFKKFWKWFRRF-NH2 | 4 µg/mL | MIC (Streptococcus gordonii): 16 µg/mL; MIC (Streptococcus mitis): 64 µg/mL; MIC (Streptococcus sanguinis): 8 µg/mL; MIC (Lacticaseibacillus casei): 8 µg/mL; MIC (Veillonella atypica): 8 µg/mL
33 | H-RWRWRWFGGGIKQLLHFFQWRF-NH2 | 8 µg/mL | 
34 | H-RWRWRWFRWRWRWF-NH2 | 16 µg/mL | Time (Streptococcus mutans [2]): 50 min
35 | H-RWRWRWK-OH | 32 µg/mL | 
36 | H-VKKLAKLVRRF-NH2 | 16 µg/mL | 
37 | H-VKNLAELVHRF-NH2 | > 250 µg/mL | 

Continued, in another order:

Row | MIC (Streptococcus mutans [1]) | Compound | also measured
38 | 125 µg/mL | Cl.N=C(N)NCCC[C@H](NC(=O)[C@H](CCCNC(=N)N)NC(=O)[C@@H](N)CCCNC(=N)N)C(=O)N[C@@H](CCCCN)C(=O)N[C@@H](Cc1c[nH]c2ccccc12)C(=O)N[C@@H](Cc1c[nH]c2ccccc12)C(=O)N[C@@H](CCCCN)C(=O)O (H-RRRKWWK-OH) | 
39 | 16 µg/mL | H-AKRLLKVLKRF-NH2 | 
40 | > 250 µg/mL | H-ATHLLHALQRF-NH2 | 
41 | 125 µg/mL | H-FHYFWHWFHRF-NH2 | 
42 | 16 µg/mL | H-FKKFWKWFRRFGGGRWRRLLKKLHHLLH-NH2 | 
43 | 4 µg/mL | H-FKKFWKWFRRFGGGRWRWRWF-NH2 | MIC (Streptococcus gordonii): 32 µg/mL; MIC (Streptococcus mitis): 64 µg/mL; MIC (Streptococcus sanguinis): 16 µg/mL; MIC (Lacticaseibacillus casei): 8 µg/mL; MIC (Veillonella atypica): 8 µg/mL
44 | 24 µg/mL | H-FKTFLKWLHRF-NH2 | 
45 | 16 µg/mL | H-FKTFLQWLHRF-NH2 | 
46 | 24 µg/mL | H-IKQLLHFFQRF-NH2 | MIC (Streptococcus gordonii): 32 µg/mL; MIC (Streptococcus mitis): 64 µg/mL; MIC (Streptococcus sanguinis): 64 µg/mL; MIC (Lacticaseibacillus casei): 32 µg/mL; MIC (Veillonella atypica): 64 µg/mL
47 | 4 µg/mL | H-IKQLLHFFQRFGGGRWRWRWF-NH2 | MIC (Streptococcus gordonii): 32 µg/mL; MIC (Streptococcus mitis): 64 µg/mL; MIC (Streptococcus sanguinis): 16 µg/mL; MIC (Lacticaseibacillus casei): 16 µg/mL; MIC (Veillonella atypica): 8 µg/mL
48 | > 250 µg/mL | H-KLAENVKEILR-NH2 | 
49 | 31.2 µg/mL | H-KLFKRWKHLFR-OH | 
50 | 8 µg/mL | H-KLKKLLKKLKKLLK-OH | 
51 | > 250 µg/mL | H-KLVEQLKEIFR-OH | 
52 | 8 µg/mL | H-LKLLKKLLKLLKKF-NH2 | 
53 | 32 µg/mL | H-LKQFVHFIHRF-NH2 | 
54 | 24 µg/mL | H-LKQFVKFIHRF-NH2 | 
55 | 8 µg/mL | H-LKRFLKWFKRF-NH2 | MIC (Streptococcus gordonii): 32 µg/mL; MIC (Streptococcus mitis): 64 µg/mL; MIC (Streptococcus sanguinis): 16 µg/mL; MIC (Lacticaseibacillus casei): 16 µg/mL; MIC (Veillonella atypica): 32 µg/mL
56 | 4 µg/mL | H-LKRFLKWFKRFGGGRWRWRWF-NH2 | MIC (Streptococcus gordonii): 64 µg/mL; MIC (Streptococcus mitis): 64 µg/mL; MIC (Streptococcus sanguinis): 16 µg/mL; MIC (Lacticaseibacillus casei): 16 µg/mL; MIC (Veillonella atypica): 8 µg/mL

Row | MIC (Streptococcus mutans [1]) | Compound | also measured
57 | 16 µg/mL | H-RRRRWWW-OH | 
58 | 32 µg/mL | H-RRRWWWFASASARRRWWWF-NH2 | Time (Streptococcus mutans [2]): 480 min
59 | 16 µg/mL | H-RRRWWWFGGGRRRWWWF-NH2 | Time (Streptococcus mutans [2]): 270 min
60 | 31.2 µg/mL | H-RRRWWWK-OH | 
61 | 32 µg/mL | H-RRRWWWR-OH | 
62 | 500 µg/mL | H-RRWKRRK-OH | 
63 | 4 µg/mL | H-RRWWRRF-NH2 | 
64 | 125 µg/mL | H-RRWWRRK-OH | 
65 | > 250 µg/mL | H-RVLQEIKQILK-OH | 
66 | 16 µg/mL | H-RWRWRWFASASARWRWRWF-NH2 | Time (Streptococcus mutans [2]): 45 min
67 | 8 µg/mL | H-RWRWRWFGGGLKRFLKWFKRF-NH2 | MIC (Streptococcus gordonii): 32 µg/mL; MIC (Streptococcus mitis): 64 µg/mL; MIC (Streptococcus sanguinis): 16 µg/mL; MIC (Lacticaseibacillus casei): 8 µg/mL; MIC (Veillonella atypica): 16 µg/mL
68 | 16 µg/mL | H-RWRWRWFGGGRWRWRWF-NH2 | Time (Streptococcus mutans [2]): 90 min
69 | 32 µg/mL | H-RWRWRWFPSGSPRWRWRWF-NH2 | Time (Streptococcus mutans [2]): 270 min
70 | 32 µg/mL | H-RWRWRWR-OH | 
71 | > 125 µg/mL | H-TILQSLKNIFK-OH | 
72 | 32 µg/mL | H-VKQLLKIFNRF-NH2 | 
73 | 31.2 µg/mL | H-VKTLLHIFQRF-NH2 | 
74 | > 125 µg/mL | H-YLFQTWQHLFR-OH | 
75 | > 125 µg/mL | H-YLLTEFQHLFK-OH | 
